From ChEMBL document CHEMBL4346746, “Inhibition of 3-phosphoglycerate dehydrogenase (PHGDH) by indole amides abrogates de novo serine synthesis in cancer cells” (Bioorg Med Chem Lett, 2019)
Activity calls are given as the source filed them. The calls are words filed in the database; no cut-off is given here.

Key:
[1] = molecular target: T1, D-3-phosphoglycerate dehydrogenase (Homo sapiens) (UniProt O43175); assay: Mixed type inhibition of PHGDH (unknown origin) assessed as decrease in substrate Vmax 3-PG as substrate incubated for 20 mins in presence of , PSAT1, PSPH and varying NAD+ by diaphorase and resazurin dye based fluorescence assay
T1 sequence (whole entry): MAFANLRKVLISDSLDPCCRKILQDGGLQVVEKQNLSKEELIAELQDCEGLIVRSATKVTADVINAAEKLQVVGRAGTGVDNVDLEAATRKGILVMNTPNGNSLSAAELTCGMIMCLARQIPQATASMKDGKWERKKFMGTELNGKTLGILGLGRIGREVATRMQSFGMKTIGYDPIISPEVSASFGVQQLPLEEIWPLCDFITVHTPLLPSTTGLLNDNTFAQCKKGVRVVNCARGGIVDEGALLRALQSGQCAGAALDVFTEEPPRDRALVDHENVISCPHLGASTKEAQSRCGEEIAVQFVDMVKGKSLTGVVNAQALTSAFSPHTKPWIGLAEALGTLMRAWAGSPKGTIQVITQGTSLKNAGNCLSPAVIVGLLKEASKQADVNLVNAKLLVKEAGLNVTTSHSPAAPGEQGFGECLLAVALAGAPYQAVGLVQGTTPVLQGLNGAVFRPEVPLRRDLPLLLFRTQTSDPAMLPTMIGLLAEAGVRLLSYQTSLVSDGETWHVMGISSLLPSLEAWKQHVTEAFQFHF

[2] = molecular target: Isocitrate dehydrogenase [NADP] cytoplasmic (Homo sapiens, UniProt O75874); assay: Inhibition of recombinant human IDH1 expressed in Escherichia coli using isocitrate as substrate incubated for 30 mins followed by substrate addition
[3] = molecular target: T2, Malate dehydrogenase, cytoplasmic (Homo sapiens, UniProt P40925); assay: Inhibition of recombinant human MDH1 expressed in Escherichia coli using malate as substrate incubated for 30 mins followed by substrate addition
T2 sequence (P40925 whole entry): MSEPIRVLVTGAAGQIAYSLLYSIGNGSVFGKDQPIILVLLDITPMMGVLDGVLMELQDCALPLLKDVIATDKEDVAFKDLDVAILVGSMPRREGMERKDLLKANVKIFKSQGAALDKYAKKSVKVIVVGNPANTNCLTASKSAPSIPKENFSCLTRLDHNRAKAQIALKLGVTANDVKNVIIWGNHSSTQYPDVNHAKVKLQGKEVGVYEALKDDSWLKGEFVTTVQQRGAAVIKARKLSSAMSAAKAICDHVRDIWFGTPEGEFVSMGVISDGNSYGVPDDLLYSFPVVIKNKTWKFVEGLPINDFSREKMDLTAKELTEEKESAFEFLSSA

[4] = molecular target: L-lactate dehydrogenase A chain (Homo sapiens, UniProt P00338); assay: Inhibition of recombinant human LDHA expressed in Escherichia coli using lactate as substrate incubated for 30 mins followed by substrate addition
[5] = molecular target: T1, D-3-phosphoglycerate dehydrogenase (Homo sapiens); assay: Mixed type inhibition of PHGDH (unknown origin) assessed as rightward shift in substrate Km using 3-PG as substrate incubated for 20 mins in presence of , PSAT1, PSPH and varying NAD+ by diaphorase and resazurin dye based fluorescence assay
[6] = molecular target: T1, D-3-phosphoglycerate dehydrogenase (Homo sapiens); assay: Inhibition of PHGDH-mediated serine synthesis in human Carney cells in serine free medium up to 40 uM preincubated for 1 hr followed by 13C6 labelled glucose addition and measured after 2 hrs by LC/MS analysis based 13C6-Glucose tracing assay; type: cell-based
How it was run: (§1)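 Carney cells were pretreated with inhibitor for 1 h in the presence of 12C3-serine, then washed. They were labelled with 13C6-glucose medium for 2 h with inhibitor still present. 13C incorporation into serine was read by LC-MS; 3-PG and pyruvate labelling were also monitored.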

[7] = Effect on 3-PG level in human Carney cells in serine free medium assessed as 13C-labeling of 3-PG at 1 to 40 uM preincubated for 1 hr followed by 13C6 labelled glucose addition and measured after 2 hrs by LC/MS analysis; type: ADME, cell-based
How it was run: (§2)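 Carney cells were pretreated with inhibitor for 1 h in the presence of 12C3-serine, then washed. They were labeled with 13C6-glucose medium for 2 h with inhibitor still present. Label incorporation into 3-PG and pyruvate was measured by LC-MS, alongside serine labeling as the pathway read-out.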

[8] = molecular target: T3, D-3-phosphoglycerate dehydrogenase (Homo sapiens, UniProt O43175); assay: Inhibition of PHGDH (unknown origin) using 140 nM of PHGDH and 3-PG as substrate incubated for 20 mins in presence of NAD+, PSAT1, PSPH by diaphorase and resazurin dye based fluorescence assay
T3 sequence (O43175 whole entry): T1 sequence (whole entry)

[9] = Effect on pyruvate level in human Carney cells in serine free medium assessed as 13C-labeling of pyruvate at 0.1 to 10 uM preincubated for 1 hr followed by 13C6 labelled glucose addition and measured after 2 hrs by LC/MS analysis; type: ADME, cell-based; how it was run: as §2
[10] = Effect on 3-PG level in human Carney cells in serine free medium assessed as 13C-labeling of 3-PG at 0.1 to 10 uM preincubated for 1 hr followed by 13C6 labelled glucose addition and measured after 2 hrs by LC/MS analysis; type: ADME, cell-based; how it was run: as §2
[11] = molecular target: T1, D-3-phosphoglycerate dehydrogenase (Homo sapiens); assay: Inhibition of PHGDH-mediated serine synthesis in human Carney cells in serine free medium at 10 uM preincubated for 1 hr followed by 13C6 labelled glucose addition and measured after 2 hrs by LC/MS analysis based 13C6-Glucose tracing assay relative control; type: cell-based; how it was run: as §1
[12] = molecular target: T3, D-3-phosphoglycerate dehydrogenase; assay: Inhibition of PHGDH (unknown origin) using 11 nM of PHGDH and 3-PG as substrate incubated for 20 mins in presence of NAD+, PSAT1, PSPH by diaphorase and resazurin dye based fluorescence assay
[13] = Apparent permeability across apical to basolateral side in MDCK cells overexpressing MDR1; type: ADME, cell-based, Canis lupus familiaris; conditions: dog
[14] = Lipophilicity, log D of the compound at pH 7.4 by HPLC analysis; type: physicochemical; conditions: buffer
[15] = Efflux ratio of apparent permeability across basolateral to apical over apical to basolateral side in MDCK cells overexpressing MDR1; type: ADME, cell-based, Canis lupus familiaris; conditions: dog
[16] = Effect on pyruvate level in human Carney cells in serine free medium assessed as 13C-labeling of pyruvate at 0.1 to 20 uM preincubated for 1 hr followed by 13C6 labelled glucose addition and measured after 2 hrs by LC/MS analysis; type: ADME, cell-based; how it was run: as §2
Homo sapiens = species: Homo sapiens; assay: Antiproliferative activity against human Carney cells in serine free medium at 2 uM with media and test compound change for every 2 days and measured every 6 hrs by automated microscopic method; type: functional, cell-based
[17] = Effect on 3-PG level in human Carney cells in serine free medium assessed as 13C-labeling of 3-PG at 0.1 to 20 uM preincubated for 1 hr followed by 13C6 labelled glucose addition and measured after 2 hrs by LC/MS analysis; type: ADME, cell-based; how it was run: as §2
[18] = molecular target: T3, D-3-phosphoglycerate dehydrogenase; assay: Inhibition of PHGDH (unknown origin)
[19] = molecular target: T1, D-3-phosphoglycerate dehydrogenase (Homo sapiens); assay: Inhibition of PHGDH-mediated serine synthesis in human Carney cells in serine free medium at 1 uM preincubated for 1 hr followed by 13C6 labelled glucose addition and measured after 2 hrs by LC/MS analysis based 13C6-Glucose tracing assay relative control; type: cell-based; how it was run: as §1
[20] = molecular target: T1, D-3-phosphoglycerate dehydrogenase (Homo sapiens); assay: Inhibition of PHGDH-mediated serine synthesis in human Carney cells in serine free medium at uM preincubated for 1 hr followed by 13C6 labelled glucose addition and measured after 2 hrs by LC/MS analysis based 13C6-Glucose tracing assay relative control; type: cell-based; conditions: concentration not given here; how it was run: as §1
in vitro = conditions: PAMPA, pH 5
[21] = molecular target: T1, D-3-phosphoglycerate dehydrogenase (Homo sapiens); assay: Inhibition of PHGDH-mediated serine synthesis in human Carney cells in serine free medium preincubated for 1 hr followed by 13C6 labelled glucose addition and measured after 2 hrs by LC/MS analysis based 13C6-Glucose tracing assay relative control; type: cell-based; how it was run: as §1
[22] = Effect on pyruvate level in human Carney cells in serine free medium assessed as 13C-labeling of pyruvate at 1 to 40 uM preincubated for 1 hr followed by 13C6 labelled glucose addition and measured after 2 hrs by LC/MS analysis; type: ADME, cell-based; how it was run: as §2
[23] = molecular target: T1, D-3-phosphoglycerate dehydrogenase (Homo sapiens); assay: Inhibition of PHGDH-mediated serine synthesis in human Carney cells in serine free medium at 40 uM preincubated for 1 hr followed by 13C6 labelled glucose addition and measured after 2 hrs by LC/MS analysis based 13C6-Glucose tracing assay relative control; type: cell-based; how it was run: as §1
[24] = molecular target: T1, D-3-phosphoglycerate dehydrogenase (Homo sapiens); assay: Inhibition of PHGDH-mediated serine synthesis in human Carney cells in serine free medium at 1 to 40 uM preincubated for […] followed by 13C6 labelled glucose addition and measured after 2 hrs by LC/MS analysis based 13C6-Glucose tracing assay relative control; type: cell-based

Isocitrate dehydrogenase [NADP] cytoplasmic, sequence (O75874 whole entry): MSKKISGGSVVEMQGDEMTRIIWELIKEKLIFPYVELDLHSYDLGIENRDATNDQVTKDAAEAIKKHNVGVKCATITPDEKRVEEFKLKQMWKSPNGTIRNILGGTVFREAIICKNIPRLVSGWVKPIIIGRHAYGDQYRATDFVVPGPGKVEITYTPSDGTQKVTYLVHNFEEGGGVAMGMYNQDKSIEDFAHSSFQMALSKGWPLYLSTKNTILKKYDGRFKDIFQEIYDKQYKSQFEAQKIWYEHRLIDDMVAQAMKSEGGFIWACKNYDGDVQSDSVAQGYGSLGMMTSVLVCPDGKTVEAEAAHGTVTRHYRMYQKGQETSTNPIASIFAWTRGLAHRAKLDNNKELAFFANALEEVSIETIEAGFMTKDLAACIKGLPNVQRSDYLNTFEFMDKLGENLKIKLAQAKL

Q: Which inhibition [1] does the source give for `O=C1NC[C@@H](COc2cc3[nH]c(C(=O)N[C@H](CO)c4ccc(C(=O)O)cc4)cc3cc2Cl)O1` here?
A: Active

Q: What about the IC50 [2] of the same compound?
A: > 10 µM

Q: And the IC50 [3]?
A: > 10 µM

Q: And the IC50 [4]?
A: > 10 µM

Q: And the inhibition [5]?
A: Active

Q: What about the inhibition [6] of the same compound?
A: inactive

Q: What about the Activity [7] of the same compound?
A: Non-Toxic

Q: For `CCOC(=O)C(c1ccc(C2(NC(=O)c3cc4c(Cl)c(Cl)ccc4n3C)COC2)cc1)c1cccnc1` (stereo not given), which IC50 [8] is on record?
A: 1.33 µM

Q: What about the Activity [9] of the same compound?
A: Non-Toxic

Q: What about the Activity [10] of the same compound?
A: Non-Toxic

Q: What about the inhibition [11] of the same compound?
A: 70%

Q: With `Cn1c(C(=O)NC2(c3ccc(C(CC(=O)O)c4cccnc4)cc3)COC2)cc2c(Cl)c(Cl)ccc21` (stereo not given) as the compound, how does the IC50 [12] read?
A: 0.025 µM

Q: With `COc1cc2c(cc1Cl)cc(C(=O)N[C@H](C)c1ccc(C(=O)O)cc1)n2C` as the compound, how does the IC50 [8] read?
A: 0.235 µM

Q: And the Papp [13]?
A: 14 nm/s

Q: What about the logD [14] of the same compound?
A: 1.67

Q: And the Ratio [15]?
A: 1.3

Q: With `Cn1c(C(=O)NC2(c3ccc(C(C(=O)O)c4cccnc4)cc3)COC2)cc2c(Cl)c(Cl)ccc21` (racemic) as the compound, how does the IC50 [2] read?
A: > 10 µM

Q: What about the IC50 [3] of the same compound?
A: > 10 µM

Q: And the Activity [16]?
A: Non-Toxic

Q: And the Activity (Homo sapiens)?
A: Active

Q: What about the Activity [17] of the same compound?
A: Non-Toxic

Q: And the inhibition [11]?
A: 90%

Q: For `CONC(=O)Cc1ccc(C2(NC(=O)c3cc4c(Cl)c(Cl)ccc4n3C)COC2)cc1`, which IC50 [8] is on record?
A: 0.287 µM

Q: Which IC50 [12] does the source give for `Cn1c(C(=O)NC2(c3ccc(CC(=O)O)c(F)c3)COC2)cc2c(Cl)c(Cl)ccc21` here?
A: 0.034 µM

Q: Which IC50 [18] does the source give for `C#CSc1c(NC(=O)c2ccco2)sc(C(=O)OCC)c1C` here?
A: 33 µM

Q: Which results are given for `Cn1c(C(=O)NC2(c3ccc([C@@H](O)c4cccnc4)cc3)COC2)cc2c(Cl)c(Cl)ccc21`?
A: IC50 [2]: > 10 µM; IC50 [8]: 0.37 µM; IC50 [3]: > 10 µM; IC50 [4]: > 10 µM

Q: With `COc1cc2c(cc1Cl)cc(C(=O)NC(CN)c1ccc(C(=O)O)cc1)n2C` (stereo not given) as the compound, how does the IC50 [8] read?
A: 23.4 µM

Q: What does the source list for `CC(=O)OC(C)OC(=O)C(c1ccc(C2(NC(=O)c3cc4c(Cl)c(Cl)ccc4n3C)COC2)cc1)c1cccnc1` (stereo not given)?
A: inhibition [19]: < 100%; IC50 [8]: 1.46 µM; Activity [9]: Non-Toxic; inhibition [20]: 40%; Activity (Homo sapiens): Active; Activity [10]: Non-Toxic

Q: For `Cn1c(C(=O)NC2(c3ccc(C(=O)O)c(F)c3)COC2)cc2c(Cl)c(Cl)ccc21`, which Papp at 10 µM (in vitro) is on record?
A: 152 nm/s

Q: And the IC50 [12]?
A: 0.037 µM

Q: For `Cn1c(C(=O)NC2(c3ccc(C(=O)O)nc3)COC2)cc2c(Cl)c(Cl)ccc21`, which IC50 [8] is on record?
A: 22 µM

Q: With `Cn1c(CNC2(c3ccc(C(=O)O)cc3)COC2)cc2c(Cl)c(Cl)ccc21` as the compound, how does the IC50 [8] read?
A: 209 µM

Q: With `Cn1c(C(=O)NC2(c3ccc(CO)cc3)COC2)cc2c(Cl)c(Cl)ccc21` as the compound, how does the IC50 [8] read?
A: 1.58 µM

Q: For `Cn1c(C(=O)NC2(c3ccc([C@H](O)c4cccnc4)cc3)COC2)cc2c(Cl)c(Cl)ccc21`, which IC50 [8] is on record?
A: 0.99 µM

Q: With `Cn1c(C(=O)NC2(c3ccc(CC(=O)NS(C)(=O)=O)cc3)COC2)cc2c(Cl)c(Cl)ccc21` as the compound, how does the IC50 [12] read?
A: 0.439 µM

Q: For `COc1cc2c(cc1Cl)cc(C(=O)NC(CO)c1ccc(C(=O)O)cc1)n2C` (stereo not given), which IC50 [8] is on record?
A: 0.235 µM

Q: For `Cn1c(C(=O)NC2(c3ccc(C(=O)O)cc3)COC2)cc2c(Cl)c(Cl)ccc21`, which inhibition [21] is on record?
A: Dose-dependent effect

Q: What about the Activity [22] of the same compound?
A: Non-Toxic

Q: And the inhibition [23]?
A: 100%

Q: And the inhibition [24]?
A: Active

Q: And the inhibition [11]?
A: 40%

Q: What about the Activity [7] of the same compound?
A: Non-Toxic
